What was measured:
Type in all cases: functional, cell-based
[1] = system: H2981 cell line; assay: Bacillus cereus beta-lactamase (BCbL) enzyme concentration required to achieve an IC50 value of compound on H2981 lung adenocarcinoma cells; settings: Homo sapiens
Summary of the method: (§1)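 H2981 cells were plated at 4000 or 8000/well and allowed to adhere 18 h at 37 °C. Prodrug was held fixed at 1 μM while β-lactamase was titrated. After 1 h at 37 °C, cells were washed and incubated 18 h. A [³H]thymidine pulse (1 μCi/well) followed, 6 h or 18 h depending on seeding.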

[2] = system: H2981 cell line; assay: Concentration resulting in 50% incorporation of [3H]thymidine compared to untreated control cells on H2981 human lung adenocarcinoma cells in the presence of doxorubicin; settings: H2981, 1 h
Summary of the method: (§2)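 H2981 cells in IMDM/10% FBS were seeded at 4000 or 8000 per well and left 18 h at 37 °C. Drug, ±EClbL, was given in RPMI/10% FBS over a concentration range for 1 h at 37 °C, then washed off and cells kept 18 h. [³H]thymidine (1 μCi/well) was pulsed 6 h (8000 cells) or 18 h (4000 cells).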

[3] = system: H2981 cell line; assay: Escherichia coli TEM-1 beta-lactamase (ECbL) enzyme concentration required to achieve an IC50 value of compound on H2981 lung adenocarcinoma cells; settings: Homo sapiens; summary of the method: as §1
[4] = system: H2981 cell line; assay: Concentration resulting in 50% incorporation of [3H]thymidine compared to untreated control cells on H2981 human lung adenocarcinoma cells in the absence of Enterobacter cloacae P99 beta-lactamase (ECIbL); settings: H2981, 1 h; summary of the method: as §2
[5] = system: H2981 cell line; assay: Enterobacter cloacae P99 beta-lactamase (ECIbL) enzyme concentration required to achieve an IC50 value of compound on H2981 lung adenocarcinoma cells; settings: Homo sapiens; summary of the method: as §1
[6] = system: H2981 cell line; assay: Concentration resulting in 50% incorporation of [3H]thymidine compared to untreated control cells on H2981 human lung adenocarcinoma cells in the presence of 10 ug/mL Enterobacter cloacae P99 beta-lactamase (ECIbL); settings: H2981, 1 h; summary of the method: as §2
[7] = system: H2981 cell line; assay: Cytotoxicity on H2981 Human lung adenocarcinoma cells.; summary of the method: as §2

Row | Structure (SMILES) | IC50 [1] | IC50 [2] | IC50 [3] | IC50 [4] | IC50 [5] | IC50 [6] | IC50 [7]
1 | COc1cccc2c1C(=O)c1c(O)c3c(c(O)c1C2=O)C[C@@](O)(C(=O)CO)C[C@@H]3OC1CC(NC(=O)OCC2=C(C(=O)O)N3C(=O)[C@@H](NC(=O)CSC4OC(CO)C(O)C(O)C4O)[C@H]3SC2)C(O)C(C)O1 (some centres not stated) | 1.58 nM | 460 nM | 1.13 nM | 2500 nM | 0.13 nM | 450 nM | 
2 | COc1cccc2c1C(=O)c1c(O)c3c(c(O)c1C2=O)C[C@@](O)(C(=O)CO)C[C@@H]3OC1CC(NC(=O)OCC2=C(C(=O)O)N3C(=O)[C@@H](NC(=O)CCCC(=O)O)[C@H]3SC2)C(O)C(C)O1 (some centres not stated) | 1.13 nM | 480 nM | 6.5 nM | 21900 nM | 0.039 nM | 470 nM | 
3 | COc1cccc2c1C(=O)c1c(O)c3c(c(O)c1C2=O)C[C@@](O)(C(=O)CO)C[C@@H]3OC1CC(NC(=O)OCC2=C(C(=O)O)N3C(=O)[C@@H](NC(=O)Cc4ccccc4)[C@H]3SC2)C(O)C(C)O1 (some centres not stated) | 0.25 nM | 550 nM | 0.68 nM | 7400 nM | 0.012 nM | 750 nM | 
4 | COc1cccc2c1C(=O)c1c(O)c3c(c(O)c1C2=O)C[C@@](O)(C(=O)CO)C[C@@H]3OC1CC(NC(=O)OCC2=C(C(=O)O)N3C(=O)[C@@H](NC(=O)Cc4cccs4)[C@H]3SC2)C(O)C(C)O1 (some centres not stated) | 0.21 nM | 560 nM | 0.25 nM | 10300 nM | 0.024 nM | 550 nM | 
5 | COc1cccc2c1C(=O)c1c(O)c3c(c(O)c1C2=O)C[C@@](O)(C(=O)CO)C[C@@H]3OC1CC(NC(=O)OCC2=C(C(=O)O)N3C(=O)[C@@H](N)[C@H]3SC2)C(O)C(C)O1 (some centres not stated) | 24.9 nM | 460 nM | 185 nM | 8200 nM | 9.86 nM | 430 nM | 
6 | COc1cccc2c1C(=O)c1c(O)c3c(c(O)c1C2=O)C[C@@](O)(C(=O)CO)C[C@@H]3OC1CC(NC(=O)OCC2=C(C(=O)O)N3C(=O)[C@@H](NC(=O)C(c4ccccc4)S(=O)(=O)O)[C@H]3SC2)C(O)C(C)O1 (some centres not stated) | 0.39 nM | 560 nM | 22.7 nM | 14800 nM | 5.65 nM | 470 nM | 
7 | COc1cccc2c1C(=O)c1c(O)c3c(c(O)c1C2=O)C[C@@](O)(C(=O)CO)C[C@@H]3O[C@H]1C[C@H](N)[C@H](O)[C@H](C)O1 [DOXORUBICIN] |  |  |  |  |  |  | 500 nM

— ChEMBL document CHEMBL1128301, “Cephalosporin derivatives of doxorubicin as prodrugs for activation by monoclonal antibody-beta-lactamase conjugates” (J Med Chem, 1995)
